From ChEMBL document CHEMBL4689842, “EUbOPEN Chemogenomics Library wave 1” (2021)

Test system: Fibroblast
Assay: Multiplex assay against human fibroblast
Assay type: toxicity, cell-based
In short: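 Four dyes were applied at seeding to live cells: Hoechst33342, BioTracker Green Microtubule Cytoskeleton Dye, MitoTracker Red and Annexin V Alexa Fluor 680. Imaging after compound addition used a CQ1 microscope at 37°C and 5% CO2. CellPathfinder machine-learning gating then sorted cells into Hoechst high-intensity objects or normal cells, normal cells into healthy, pyknosed or fragmented nuclei, and pyknosed cells into mitotic or apoptotic, with tubulin, mitochondrial-mass and membrane-permeability phenotypes given as per cents of healthy-nucleus cells.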

[1] = 12 h, 1 µM, compound concentration 1 uM, replicate 1
[2] = 12 h, 1 µM, compound concentration 1 uM, replicate 2
[3] = 12 h, 10 µM, compound concentration 10 uM, replicate 1
[4] = 12 h, 10 µM, compound concentration 10 uM, replicate 2
[5] = 24 h, 1 µM, compound concentration 1 uM, replicate 1
[6] = 24 h, 1 µM, compound concentration 1 uM, replicate 2
[7] = 24 h, 10 µM, compound concentration 10 uM, replicate 1
[8] = 24 h, 10 µM, compound concentration 10 uM, replicate 2
[9] = 48 h, 1 µM, compound concentration 1 uM, replicate 1
[10] = 48 h, 1 µM, compound concentration 1 uM, replicate 2
[11] = 48 h, 10 µM, compound concentration 10 uM, replicate 1
[12] = 48 h, 10 µM, compound concentration 10 uM, replicate 2

In the case of `CNc1oc(-c2cccc3ccccc23)nc1C#N`, the “Population Apoptotic (%)” value [1] is reported as 75%, the “Population Fragmented Nuclei (%)” value [1] is reported as 65% and the “Population Healthy Nuclei (%)” value [1] is reported as 23%. For the same molecule, the “Population Hoechst High Intensity Objects (%)” value [1] was 70%, the “Population Membrane Permeable-Phenotype (%)” value [1] was 25% and the “Population Mitochondria Different-Phenotype (%)” value [1] was 0%. The “Population Mitotic Cells (%)” value [1] was 25%, the “Population Normal (%)” value [1] was 29% and the “Population Pyknosed Nuclei (%)” value [1] was 10%. For the same molecule, the “Population Tubulin-Different-Phenotype (%)” value [1] was 14%, the “Total Cell Count” value [1] was 381 and the “Population Apoptotic (%)” value [2] was 0%. For the same molecule, the “Population Fragmented Nuclei (%)” value [2] was 29%, the “Population Healthy Nuclei (%)” value [2] was 67% and the “Population Hoechst High Intensity Objects (%)” value [2] was 15%. For the same molecule, the “Population Membrane Permeable-Phenotype (%)” value [2] was 3%, the “Population Mitochondria Different-Phenotype (%)” value [2] was 11% and the “Population Mitotic Cells (%)” value [2] was 100%. The “Population Normal (%)” value [2] was 84%, the “Population Pyknosed Nuclei (%)” value [2] was 2% and the “Population Tubulin-Different-Phenotype (%)” value [2] was 7%. The “Total Cell Count” value [2] was 100, the “Population Apoptotic (%)” value [3] was 92% and the “Population Fragmented Nuclei (%)” value [3] was 41%. The “Population Healthy Nuclei (%)” value [3] was 23%, the “Population Hoechst High Intensity Objects (%)” value [3] was 64% and the “Population Membrane Permeable-Phenotype (%)” value [3] was 0%. The “Population Mitochondria Different-Phenotype (%)” value [3] was 0%, the “Population Mitotic Cells (%)” value [3] was 7% and the “Population Normal (%)” value [3] was 35%. For the same molecule, the “Population Pyknosed Nuclei (%)” value [3] was 35%, the “Population Tubulin-Different-Phenotype (%)” value [3] was 0% and the “Total Cell Count” value [3] was 3193. The “Population Apoptotic (%)” value [4] was 80%, the “Population Fragmented Nuclei (%)” value [4] was 55% and the “Population Healthy Nuclei (%)” value [4] was 16%. For the same molecule, the “Population Hoechst High Intensity Objects (%)” value [4] was 46%, the “Population Membrane Permeable-Phenotype (%)” value [4] was 1% and the “Population Mitochondria Different-Phenotype (%)” value [4] was 3%. For the same molecule, the “Population Mitotic Cells (%)” value [4] was 19%, the “Population Normal (%)” value [4] was 53% and the “Population Pyknosed Nuclei (%)” value [4] was 28%. For the same molecule, the “Population Tubulin-Different-Phenotype (%)” value [4] was 24%, the “Total Cell Count” value [4] was 92 and the “Population Apoptotic (%)” value [5] was 33%. For the same molecule, the “Population Fragmented Nuclei (%)” value [5] was 66%, the “Population Healthy Nuclei (%)” value [5] was 27% and the “Population Hoechst High Intensity Objects (%)” value [5] was 70%. For the same molecule, the “Population Membrane Permeable-Phenotype (%)” value [5] was 6%, the “Population Mitochondria Different-Phenotype (%)” value [5] was 0% and the “Population Mitotic Cells (%)” value [5] was 66%. The “Population Normal (%)” value [5] was 29%, the “Population Pyknosed Nuclei (%)” value [5] was 5% and the “Population Tubulin-Different-Phenotype (%)” value [5] was 3%. The “Total Cell Count” value [5] was 391, the “Population Apoptotic (%)” value [6] was 25% and the “Population Fragmented Nuclei (%)” value [6] was 28%. For the same molecule, the “Population Healthy Nuclei (%)” value [6] was 67%, the “Population Hoechst High Intensity Objects (%)” value [6] was 6% and the “Population Membrane Permeable-Phenotype (%)” value [6] was 1%. The “Population Mitochondria Different-Phenotype (%)” value [6] was 10%, the “Population Mitotic Cells (%)” value [6] was 75% and the “Population Normal (%)” value [6] was 93%. The “Population Pyknosed Nuclei (%)” value [6] was 3%, the “Population Tubulin-Different-Phenotype (%)” value [6] was 21% and the “Total Cell Count” value [6] was 113. For the same molecule, the “Population Apoptotic (%)” value [7] was 93%, the “Population Fragmented Nuclei (%)” value [7] was 44% and the “Population Healthy Nuclei (%)” value [7] was 24%. The “Population Hoechst High Intensity Objects (%)” value [7] was 66%, the “Population Membrane Permeable-Phenotype (%)” value [7] was 1% and the “Population Mitochondria Different-Phenotype (%)” value [7] was 0%. For the same molecule, the “Population Mitotic Cells (%)” value [7] was 6%, the “Population Normal (%)” value [7] was 33% and the “Population Pyknosed Nuclei (%)” value [7] was 31%. For the same molecule, the “Population Tubulin-Different-Phenotype (%)” value [7] was 0%, the “Total Cell Count” value [7] was 2998 and the “Population Apoptotic (%)” value [8] was 81%. For the same molecule, the “Population Fragmented Nuclei (%)” value [8] was 57%, the “Population Healthy Nuclei (%)” value [8] was 16% and the “Population Hoechst High Intensity Objects (%)” value [8] was 44%. The “Population Membrane Permeable-Phenotype (%)” value [8] was 3%, the “Population Mitochondria Different-Phenotype (%)” value [8] was 3% and the “Population Mitotic Cells (%)” value [8] was 18%. The “Population Normal (%)” value [8] was 55%, the “Population Pyknosed Nuclei (%)” value [8] was 25% and the “Population Tubulin-Different-Phenotype (%)” value [8] was 26%. For the same molecule, the “Total Cell Count” value [8] was 116, the “Population Apoptotic (%)” value [9] was 40% and the “Population Fragmented Nuclei (%)” value [9] was 71%. The “Population Healthy Nuclei (%)” value [9] was 23%, the “Population Hoechst High Intensity Objects (%)” value [9] was 77% and the “Population Membrane Permeable-Phenotype (%)” value [9] was 22%. The “Population Mitochondria Different-Phenotype (%)” value [9] was 4%, the “Population Mitotic Cells (%)” value [9] was 60% and the “Population Normal (%)” value [9] was 22%. The “Population Pyknosed Nuclei (%)” value [9] was 5%, the “Total Cell Count” value [9] was 411 and the “Population Apoptotic (%)” value [10] was 80%. The “Population Fragmented Nuclei (%)” value [10] was 75%, the “Population Healthy Nuclei (%)” value [10] was 19% and the “Population Hoechst High Intensity Objects (%)” value [10] was 78%. The “Population Membrane Permeable-Phenotype (%)” value [10] was 31%, the “Population Mitochondria Different-Phenotype (%)” value [10] was 0% and the “Population Mitotic Cells (%)” value [10] was 20%. For the same molecule, the “Population Normal (%)” value [10] was 21%, the “Population Pyknosed Nuclei (%)” value [10] was 4% and the “Population Tubulin-Different-Phenotype (%)” value [10] was 4%. The “Total Cell Count” value [10] was 519, the “Population Apoptotic (%)” value [11] was 85% and the “Population Fragmented Nuclei (%)” value [11] was 47%. For the same molecule, the “Population Healthy Nuclei (%)” value [11] was 22%, the “Population Hoechst High Intensity Objects (%)” value [11] was 65% and the “Population Membrane Permeable-Phenotype (%)” value [11] was 0%. The “Population Mitochondria Different-Phenotype (%)” value [11] was 0%, the “Population Mitotic Cells (%)” value [11] was 14% and the “Population Normal (%)” value [11] was 34%. For the same molecule, the “Population Pyknosed Nuclei (%)” value [11] was 30%, the “Population Tubulin-Different-Phenotype (%)” value [11] was 0% and the “Total Cell Count” value [11] was 2643. The “Population Fragmented Nuclei (%)” value [12] was 46%, the “Population Healthy Nuclei (%)” value [12] was 23% and the “Population Hoechst High Intensity Objects (%)” value [12] was 69%. The “Population Normal (%)” value [12] was 30%, the “Population Tubulin-Different-Phenotype (%)” value [12] was 1% and the “Total Cell Count” value [12] was 2437.

In the case of `CCOc1cc(N2CCC(O)CC2)ccc1Nc1ncc2c(n1)N(C1CCCC1)CCC(=O)N2C`, the “Population Apoptotic (%)” value [1] is reported as 64%, the “Population Fragmented Nuclei (%)” value [1] is reported as 25% and the “Population Healthy Nuclei (%)” value [1] is reported as 58%. For the same molecule, the “Population Hoechst High Intensity Objects (%)” value [1] was 12%, the “Population Membrane Permeable-Phenotype (%)” value [1] was 8% and the “Population Mitochondria Different-Phenotype (%)” value [1] was 7%. For the same molecule, the “Population Mitotic Cells (%)” value [1] was 35%, the “Population Normal (%)” value [1] was 87% and the “Population Pyknosed Nuclei (%)” value [1] was 16%. The “Population Tubulin-Different-Phenotype (%)” value [1] was 11%, the “Total Cell Count” value [1] was 197 and the “Population Apoptotic (%)” value [2] was 0%. The “Population Fragmented Nuclei (%)” value [2] was 46%, the “Population Healthy Nuclei (%)” value [2] was 48% and the “Population Hoechst High Intensity Objects (%)” value [2] was 33%. For the same molecule, the “Population Membrane Permeable-Phenotype (%)” value [2] was 17%, the “Population Mitochondria Different-Phenotype (%)” value [2] was 17% and the “Population Mitotic Cells (%)” value [2] was 100%. For the same molecule, the “Population Normal (%)” value [2] was 66%, the “Population Pyknosed Nuclei (%)” value [2] was 4% and the “Population Tubulin-Different-Phenotype (%)” value [2] was 39%. The “Total Cell Count” value [2] was 71, the “Population Apoptotic (%)” value [3] was 84% and the “Population Fragmented Nuclei (%)” value [3] was 23%. The “Population Healthy Nuclei (%)” value [3] was 58%, the “Population Hoechst High Intensity Objects (%)” value [3] was 14% and the “Population Membrane Permeable-Phenotype (%)” value [3] was 8%. For the same molecule, the “Population Mitochondria Different-Phenotype (%)” value [3] was 2%, the “Population Mitotic Cells (%)” value [3] was 15% and the “Population Normal (%)” value [3] was 85%. The “Population Pyknosed Nuclei (%)” value [3] was 17%, the “Population Tubulin-Different-Phenotype (%)” value [3] was 1% and the “Total Cell Count” value [3] was 291. For the same molecule, the “Population Apoptotic (%)” value [4] was 37%, the “Population Fragmented Nuclei (%)” value [4] was 50% and the “Population Healthy Nuclei (%)” value [4] was 36%. For the same molecule, the “Population Hoechst High Intensity Objects (%)” value [4] was 29%, the “Population Membrane Permeable-Phenotype (%)” value [4] was 27% and the “Population Mitochondria Different-Phenotype (%)” value [4] was 4%. The “Population Mitotic Cells (%)” value [4] was 62%, the “Population Normal (%)” value [4] was 70% and the “Population Pyknosed Nuclei (%)” value [4] was 13%. For the same molecule, the “Population Tubulin-Different-Phenotype (%)” value [4] was 18%, the “Population Apoptotic (%)” value [5] was 72% and the “Population Fragmented Nuclei (%)” value [5] was 27%. For the same molecule, the “Population Healthy Nuclei (%)” value [5] was 56%, the “Population Hoechst High Intensity Objects (%)” value [5] was 12% and the “Population Membrane Permeable-Phenotype (%)” value [5] was 6%. For the same molecule, the “Population Mitochondria Different-Phenotype (%)” value [5] was 6%, the “Population Mitotic Cells (%)” value [5] was 27% and the “Population Normal (%)” value [5] was 87%. The “Population Pyknosed Nuclei (%)” value [5] was 15%, the “Population Tubulin-Different-Phenotype (%)” value [5] was 7% and the “Total Cell Count” value [5] was 211. The “Population Apoptotic (%)” value [6] was 66%, the “Population Fragmented Nuclei (%)” value [6] was 57% and the “Population Healthy Nuclei (%)” value [6] was 35%. For the same molecule, the “Population Hoechst High Intensity Objects (%)” value [6] was 40%, the “Population Membrane Permeable-Phenotype (%)” value [6] was 26% and the “Population Mitochondria Different-Phenotype (%)” value [6] was 20%. The “Population Mitotic Cells (%)” value [6] was 33%, the “Population Normal (%)” value [6] was 59% and the “Population Pyknosed Nuclei (%)” value [6] was 7%. For the same molecule, the “Population Tubulin-Different-Phenotype (%)” value [6] was 26%, the “Total Cell Count” value [6] was 71 and the “Population Apoptotic (%)” value [7] was 67%. The “Population Fragmented Nuclei (%)” value [7] was 17%, the “Population Healthy Nuclei (%)” value [7] was 62% and the “Population Hoechst High Intensity Objects (%)” value [7] was 19%. The “Population Membrane Permeable-Phenotype (%)” value [7] was 5%, the “Population Mitochondria Different-Phenotype (%)” value [7] was 1% and the “Population Mitotic Cells (%)” value [7] was 32%. The “Population Normal (%)” value [7] was 80%, the “Population Pyknosed Nuclei (%)” value [7] was 19% and the “Population Tubulin-Different-Phenotype (%)” value [7] was 1%. For the same molecule, the “Total Cell Count” value [7] was 308, the “Population Apoptotic (%)” value [8] was 60% and the “Population Fragmented Nuclei (%)” value [8] was 40%. For the same molecule, the “Population Healthy Nuclei (%)” value [8] was 50%, the “Population Hoechst High Intensity Objects (%)” value [8] was 28% and the “Population Membrane Permeable-Phenotype (%)” value [8] was 18%. The “Population Mitochondria Different-Phenotype (%)” value [8] was 3%, the “Population Mitotic Cells (%)” value [8] was 40% and the “Population Normal (%)” value [8] was 72%. The “Population Pyknosed Nuclei (%)” value [8] was 9%, the “Population Tubulin-Different-Phenotype (%)” value [8] was 14% and the “Total Cell Count” value [8] was 75.
